pIC50: −log10 of the molar value. Activity calls are given as the source filed them. The rule behind the calls is not given here.
Key:
[1] = molecular target: T1, Kinesin-like protein KIF11 (Homo sapiens, UniProt P52732); assay: Inhibition of human C-terminally His6-tagged microtubule-activated KSP motor domain ATPase activity after 30 mins by luciferase-derived luminescence assay
T1 sequence (P52732 whole entry): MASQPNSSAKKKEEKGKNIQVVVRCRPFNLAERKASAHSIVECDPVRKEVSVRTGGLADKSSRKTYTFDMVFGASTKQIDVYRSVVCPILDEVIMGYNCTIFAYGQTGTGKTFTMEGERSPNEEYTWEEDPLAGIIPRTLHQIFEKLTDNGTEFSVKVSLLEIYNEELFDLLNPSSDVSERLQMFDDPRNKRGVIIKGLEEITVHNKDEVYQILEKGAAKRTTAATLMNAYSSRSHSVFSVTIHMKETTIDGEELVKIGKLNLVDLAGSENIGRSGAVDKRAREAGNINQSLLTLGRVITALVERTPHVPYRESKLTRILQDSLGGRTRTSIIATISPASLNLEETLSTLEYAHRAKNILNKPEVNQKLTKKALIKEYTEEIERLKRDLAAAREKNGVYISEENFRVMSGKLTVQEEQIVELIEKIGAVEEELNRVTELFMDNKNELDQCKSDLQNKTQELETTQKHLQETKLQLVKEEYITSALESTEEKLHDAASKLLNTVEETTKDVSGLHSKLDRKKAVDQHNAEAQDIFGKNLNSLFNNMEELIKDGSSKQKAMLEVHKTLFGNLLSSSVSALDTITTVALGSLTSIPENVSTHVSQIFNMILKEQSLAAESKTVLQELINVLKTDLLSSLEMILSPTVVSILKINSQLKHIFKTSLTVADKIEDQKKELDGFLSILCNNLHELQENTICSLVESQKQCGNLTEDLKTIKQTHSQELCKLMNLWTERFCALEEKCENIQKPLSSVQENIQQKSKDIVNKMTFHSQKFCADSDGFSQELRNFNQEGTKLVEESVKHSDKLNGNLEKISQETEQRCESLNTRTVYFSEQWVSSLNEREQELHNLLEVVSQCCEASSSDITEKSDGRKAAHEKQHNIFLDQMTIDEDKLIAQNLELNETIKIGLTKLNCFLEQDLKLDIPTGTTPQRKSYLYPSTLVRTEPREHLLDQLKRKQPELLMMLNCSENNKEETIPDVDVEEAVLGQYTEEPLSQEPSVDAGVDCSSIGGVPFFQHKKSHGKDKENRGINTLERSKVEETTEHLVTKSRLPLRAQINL

HeLa [2] = assay: Cytotoxicity against human HeLa cells at 60 uM after 48 hrs […]; format: functional
HeLa [3] = assay: Cytotoxicity against human HeLa cells after 48 hrs […]; format: functional, cell-based; settings: for pIC50: Homo sapiens, HeLa, 48 h
HeLa [4] = assay: Cell cycle arrest in human HeLa cells assessed as accumulation at M phase at 36 uM after 20 hrs by DAPI staining relative to taxol; format: functional; settings: in the assay text read “at 32 uM” for “at 36 uM”
In short: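 HeLa cells were exposed to compound for 20 h and scored for M-phase arrest. Mitotic index was expressed as a percentage of the induction given by 0.1 μM taxol.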

HeLa [5] = assay: Cell cycle arrest in human HeLa cells assessed as accumulation at G2/M phase with incomplete chromosome condensation at 36 uM after 20 hrs by DAPI staining; format: functional, cell-based
Sus scrofa [6] = organism: Sus scrofa; assay: Inhibition of pig brain topoisomerase 1-mediated supercoiled DNA relaxation after 20 mins by agarose gel electrophoresis analysis
In short: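 Supercoiled DNA was incubated with topo I, with or without test compound. Gel lanes included supercoiled DNA alone, DNA plus enzyme without compound, and DNA plus enzyme with camptothecin as the reference inhibitor.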

Sus scrofa [7] = organism: Sus scrofa; assay: Inhibition of pig brain topoisomerase 2-mediated supercoiled DNA relaxation after 20 mins by agarose gel electrophoresis analysis
In short: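 Supercoiled DNA was incubated with topo II, with or without test compound. Gel lanes included supercoiled DNA alone, DNA plus enzyme without compound, and DNA plus enzyme with AMSA as the reference inhibitor.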

| Compound | pIC50 [1] | inhibition at 60 µM (HeLa [2]) [%] | pIC50 (HeLa [3]) | also measured |
| --- | --- | --- | --- | --- |
| COC(=O)c1ccc2[nH]c3cc(C(C)(C)C)ccc3c2c1 | 6.41 | < 50 |  |  |
| c1ccc2c(c1)[nH]c1c3c(ccc12)CCCC3 | 5.80 |  | 4.52 |  |
| FC(F)(F)c1cccc2c1[nH]c1ccccc12 | 5.48 | < 50 |  |  |
| c1ccc2c(c1)ccc1c3ccccc3[nH]c21 | 5.34 | < 50 |  |  |
| CC(C)(C)Oc1ccc2c(c1)[nH]c1ccccc12 | 5.49 | < 50 |  | inhibition (INH) (HeLa [3]): <50% |
| Cc1ccc2c(c1)[nH]c1ccccc12 | 4.66 | < 50 |  |  |
| Cc1ccc2[nH]c3ccc(C(F)(F)F)cc3c2c1 | 5.06 | < 50 |  |  |
| CC(C)(C)c1ccc2c(c1)[nH]c1ccc(C(=O)O)cc12 | 4.96 | < 50 |  |  |
| Cn1c2ccccc2c2ccc(C(F)(F)F)cc21 | 5.25 | < 50 |  |  |
| Cc1ccc2c(c1)[nH]c1ccc(C(F)(F)F)cc12 | 4.96 |  | 4.46 |  |
| Cc1ccc2c(c1)[nH]c1ccc(F)cc12 | 5.12 | < 50 |  |  |
| COC(=O)c1ccc2c(c1)[nH]c1ccccc12 | 4.96 | < 50 |  |  |
| O=Cc1ccc2[nH]c3ccccc3c2c1 | 4.77 | < 50 |  |  |
| CC(C)(C)c1ccc2[nH]c3ccccc3c2c1 | 6.62 |  | 5.19 | Activity (HeLa [4]): 76%; Activity (HeLa [5]): Active |
| CCc1ccc2c(c1)[nH]c1ccccc12 | 5.55 | < 50 |  |  |
| CC(C)c1ccc2c(c1)[nH]c1ccccc12 | 5.82 |  | 5.82 |  |
| Cc1cccc2c1[nH]c1ccccc12 | 4.64 | < 50 |  |  |
| O=Cc1ccc2c(c1)[nH]c1ccccc12 | 4.89 | < 50 |  |  |
| CC(=O)c1ccc2[nH]c3cc(C)ccc3c2c1 | 5.80 |  | 4.29 |  |
| Oc1ccc2c(c1)[nH]c1ccccc12 |  | < 50 |  |  |
| FC(F)(F)Oc1ccc2c(c1)[nH]c1ccccc12 | 6.29 |  | 4.54 |  |
| CC(C)(C)c1cccc2c1[nH]c1ccccc12 | 4.85 |  | 4.39 |  |
| COc1ccc2c(c1)[nH]c1c(C)nccc12 |  |  |  | inhibition (Sus scrofa [6]): Active; inhibition (Sus scrofa [7]): Active |
| CCCCN1C(=O)[C@@H]2Cc3c([nH]c4ccccc34)[C@@H](c3cccc(O)c3)N2C1=O | 5.15 |  | 5.07 |  |
| CC(C)(C)c1ccc2c(c1)[nH]c1cc(C(F)(F)F)ccc12 | 5.85 | < 50 |  |  |
| FC(F)c1ccc2c(c1)[nH]c1ccccc12 | 6.06 |  | 4.34 |  |
| c1ccc2c(c1)[nH]c1cc3c(cc12)CCCC3 | 4.60 | < 50 |  |  |

From ChEMBL document CHEMBL1177716, “Kinesin spindle protein (KSP) inhibitors with 2,3-fused indole scaffolds” (J Med Chem, 2010)
